Test results published in ChEMBL document CHEMBL1159052 (Bioorg Med Chem, 2010).
pIC50, pKi: −log10 of the molar value.

Legend:
[1] = Displacement of [3H]MLA from alpha7 nAChR in rat brain homogenate by liquid scintillation spectrophotometry; assay type: tissue-based
Procedure, shortened: (§1)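 Membranes came from whole brain minus cortex and cerebellum, washed in Krebs-HEPES buffer at pH 7.5, 100–140 μg protein per tube. IC50 came from a curve fit; Ki by Cheng-Prusoff. At least four experiments, each in duplicate.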

[2] = target: T1, Neuronal acetylcholine receptor; alpha4/beta2 (Rattus norvegicus, UniProt P09483+P12390); test: Displacement of [3H]nicotine from alpha4beta2 nAChR in rat brain homogenate by liquid scintillation spectrophotometry; assay type: tissue-based; procedure, shortened: as §1
[3] = target: Sodium-dependent dopamine transporter (Rattus norvegicus, UniProt P23977); test: Inhibition of [3H]DA uptake at DAT in rat brain striatal synaptosomes by liquid scintillation spectrophotometry; assay type: subcellular
Procedure, shortened: (§2)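 Synaptosomes were striatal for [3H]DA and hippocampal for [3H]5-HT, as P2 pellets in oxygenated Krebs with pargyline and ascorbate (pH 7.4), protein 400 μg/ml. Drug at […] was preincubated 10 min at 34 °C, then 10 nM tritiated substrate was added for 10 min. Uptake was stopped with ice-cold buffer and filtered on GF/B. Nonspecific uptake used 10 μM nomifensine (DA) or 10 μM fluoxetine (5-HT). Duplicates; IC50 by curve fit; Ki by Cheng-Prusoff.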

[4] = target: Sodium-dependent serotonin transporter (Rattus norvegicus, UniProt P31652); test: Inhibition of [3H]5HT uptake at SERT in rat brain hippocampal synaptosomes by liquid scintillation spectrophotometry; assay type: subcellular, Hippocampus; procedure, shortened: as §2
[5] = target: T2, Synaptic vesicular amine transporter (Rattus norvegicus, UniProt Q01827); test: Displacement of [3H]MTBZ from VMAT2 in rat whole brain vesicles by liquid scintillation spectrophotometry
Procedure, shortened: (§3)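 Vesicles came from rat whole brain minus cerebellum, by hypotonic lysis and 100,000g pelleting, in HEPES/potassium-tartrate/MgSO4 buffer at pH 7.5, 15 μg protein per 100 μl. Final radioligand was 3 nM [3H]MTBZ or [3H]DTBZ, run in duplicate. Samples were filtered on PEI-soaked GF/B. Ki values come from at least four independent experiments.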

[6] = target: T2, Synaptic vesicular amine transporter; test: Displacement of [3HDTBZ from VMAT2 in rat whole brain vesicles by liquid scintillation spectrophotometry
Procedure, shortened: as §3, with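 “duplicate. […]” for “duplicate.”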

[7] = target: T1, Neuronal acetylcholine receptor; alpha4/beta2; test: Antagonist activity at alpha4beta2 nAChR in rat brain synaptosomes assessed as inhibition of nicotine-induced 86Rb+ efflux by liquid scintillation spectrophotometry; assay type: functional, subcellular
[8] = target: Synaptic vesicular amine transporter (Homo sapiens, UniProt Q05940); test: Binding affinity to VMAT2 receptor
Synaptic vesicular amine transporter (Homo sapiens, UniProt Q05940), sequence (Q05940 whole entry): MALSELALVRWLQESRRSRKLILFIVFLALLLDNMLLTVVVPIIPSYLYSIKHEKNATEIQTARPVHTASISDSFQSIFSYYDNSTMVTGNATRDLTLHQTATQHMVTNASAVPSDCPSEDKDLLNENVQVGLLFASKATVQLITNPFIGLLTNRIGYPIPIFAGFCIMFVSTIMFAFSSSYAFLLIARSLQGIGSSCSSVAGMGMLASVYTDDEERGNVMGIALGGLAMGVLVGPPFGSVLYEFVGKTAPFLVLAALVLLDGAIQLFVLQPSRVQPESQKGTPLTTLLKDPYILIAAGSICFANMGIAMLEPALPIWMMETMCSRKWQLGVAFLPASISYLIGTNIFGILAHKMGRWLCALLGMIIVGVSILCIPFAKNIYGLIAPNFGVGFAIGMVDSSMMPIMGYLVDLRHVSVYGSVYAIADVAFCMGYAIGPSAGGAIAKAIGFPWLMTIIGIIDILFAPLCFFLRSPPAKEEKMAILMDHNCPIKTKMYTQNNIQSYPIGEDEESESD

Sodium-dependent serotonin transporter, sequence (P31652 whole entry): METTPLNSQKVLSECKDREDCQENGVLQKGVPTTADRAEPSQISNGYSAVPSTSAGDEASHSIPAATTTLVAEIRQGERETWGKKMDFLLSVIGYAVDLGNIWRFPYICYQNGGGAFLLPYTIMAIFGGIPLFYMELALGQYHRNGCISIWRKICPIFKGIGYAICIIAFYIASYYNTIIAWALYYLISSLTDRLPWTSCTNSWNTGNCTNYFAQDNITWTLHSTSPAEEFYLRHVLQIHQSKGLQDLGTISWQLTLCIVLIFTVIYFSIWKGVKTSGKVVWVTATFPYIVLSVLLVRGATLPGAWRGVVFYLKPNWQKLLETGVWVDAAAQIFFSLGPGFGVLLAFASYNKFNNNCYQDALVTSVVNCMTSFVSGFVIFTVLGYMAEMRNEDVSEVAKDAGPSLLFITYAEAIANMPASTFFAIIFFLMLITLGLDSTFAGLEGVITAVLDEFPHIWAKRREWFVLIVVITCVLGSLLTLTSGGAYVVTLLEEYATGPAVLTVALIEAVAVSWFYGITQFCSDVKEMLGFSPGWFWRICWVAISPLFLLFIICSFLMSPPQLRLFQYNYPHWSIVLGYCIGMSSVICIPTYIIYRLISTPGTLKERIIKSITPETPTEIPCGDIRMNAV
T2 sequence (Q01827 whole entry): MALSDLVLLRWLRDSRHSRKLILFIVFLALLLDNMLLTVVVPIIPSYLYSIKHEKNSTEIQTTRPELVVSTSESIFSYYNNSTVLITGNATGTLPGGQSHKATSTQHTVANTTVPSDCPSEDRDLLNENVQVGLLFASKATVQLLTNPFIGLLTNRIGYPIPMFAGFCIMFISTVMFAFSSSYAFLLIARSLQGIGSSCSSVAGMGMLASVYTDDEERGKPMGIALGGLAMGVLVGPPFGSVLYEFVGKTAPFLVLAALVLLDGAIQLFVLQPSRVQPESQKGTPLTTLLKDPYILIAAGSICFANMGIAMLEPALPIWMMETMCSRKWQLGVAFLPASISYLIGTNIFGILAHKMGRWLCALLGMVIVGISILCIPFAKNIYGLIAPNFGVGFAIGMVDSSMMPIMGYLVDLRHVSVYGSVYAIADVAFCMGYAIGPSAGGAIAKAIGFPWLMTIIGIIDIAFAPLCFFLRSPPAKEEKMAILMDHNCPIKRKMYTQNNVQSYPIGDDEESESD
T1 sequence (P09483 whole entry): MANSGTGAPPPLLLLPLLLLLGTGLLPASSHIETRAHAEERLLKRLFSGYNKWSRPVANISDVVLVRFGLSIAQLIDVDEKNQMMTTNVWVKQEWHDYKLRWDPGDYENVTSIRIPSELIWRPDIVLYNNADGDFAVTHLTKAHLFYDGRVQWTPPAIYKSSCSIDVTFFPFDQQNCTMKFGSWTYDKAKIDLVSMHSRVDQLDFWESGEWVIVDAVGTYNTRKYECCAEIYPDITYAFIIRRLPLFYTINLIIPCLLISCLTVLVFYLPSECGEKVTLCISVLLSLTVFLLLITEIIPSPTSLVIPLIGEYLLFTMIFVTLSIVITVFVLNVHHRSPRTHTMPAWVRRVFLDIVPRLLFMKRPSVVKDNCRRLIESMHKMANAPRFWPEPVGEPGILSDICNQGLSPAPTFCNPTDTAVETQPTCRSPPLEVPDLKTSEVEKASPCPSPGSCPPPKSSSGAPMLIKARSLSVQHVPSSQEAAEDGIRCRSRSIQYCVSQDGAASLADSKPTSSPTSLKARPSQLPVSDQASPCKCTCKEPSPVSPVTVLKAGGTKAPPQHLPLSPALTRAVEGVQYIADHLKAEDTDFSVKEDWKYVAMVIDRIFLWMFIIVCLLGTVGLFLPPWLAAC
T1 sequence (P12390 whole entry): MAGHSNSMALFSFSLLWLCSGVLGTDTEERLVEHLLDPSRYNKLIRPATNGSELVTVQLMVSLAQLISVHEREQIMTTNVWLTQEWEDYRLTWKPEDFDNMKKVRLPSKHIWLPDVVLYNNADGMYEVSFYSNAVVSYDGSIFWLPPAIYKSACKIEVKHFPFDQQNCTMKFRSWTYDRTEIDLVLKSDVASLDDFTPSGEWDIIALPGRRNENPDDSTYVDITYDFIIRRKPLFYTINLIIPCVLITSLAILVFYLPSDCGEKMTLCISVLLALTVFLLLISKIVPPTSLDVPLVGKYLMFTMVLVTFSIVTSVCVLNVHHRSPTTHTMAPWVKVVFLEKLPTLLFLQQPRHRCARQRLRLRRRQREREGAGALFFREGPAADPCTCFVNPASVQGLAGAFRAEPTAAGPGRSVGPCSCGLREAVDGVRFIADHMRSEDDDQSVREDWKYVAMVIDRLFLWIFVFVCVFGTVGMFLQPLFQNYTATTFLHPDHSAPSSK
Sodium-dependent dopamine transporter, sequence (P23977 whole entry): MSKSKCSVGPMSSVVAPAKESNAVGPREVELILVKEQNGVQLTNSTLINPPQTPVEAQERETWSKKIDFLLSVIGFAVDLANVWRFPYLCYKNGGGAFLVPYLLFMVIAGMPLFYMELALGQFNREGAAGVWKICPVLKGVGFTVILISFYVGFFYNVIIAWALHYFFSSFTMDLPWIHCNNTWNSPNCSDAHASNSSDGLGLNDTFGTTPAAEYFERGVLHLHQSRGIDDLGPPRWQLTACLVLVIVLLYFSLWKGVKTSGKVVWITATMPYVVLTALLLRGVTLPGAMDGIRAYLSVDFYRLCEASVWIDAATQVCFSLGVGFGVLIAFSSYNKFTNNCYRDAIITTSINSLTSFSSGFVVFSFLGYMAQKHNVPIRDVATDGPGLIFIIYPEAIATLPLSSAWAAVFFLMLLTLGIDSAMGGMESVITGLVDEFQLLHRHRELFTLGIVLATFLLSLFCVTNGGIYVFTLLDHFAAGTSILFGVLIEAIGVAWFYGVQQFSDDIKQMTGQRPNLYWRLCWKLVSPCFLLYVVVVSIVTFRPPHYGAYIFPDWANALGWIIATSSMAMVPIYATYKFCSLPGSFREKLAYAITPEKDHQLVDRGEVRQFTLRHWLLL

| SMILES | pKi [1] | pKi [2] | pKi [3] | pKi [4] | pKi [5] | pKi [6] | pIC50 [7] | pKi [8] |
| --- | --- | --- | --- | --- | --- | --- | --- | --- |
| CC(C)C(=O)OC(C[C@@H]1CCCC(CC(=O)c2ccccc2)N1C)c1ccccc1 (single isomer, unassigned) | < 4.00 | 7.22 | 5.62 | 5.97 | 5.58 | – | – | – |
| CN1[C@@H](CC(=O)c2ccccc2)CCC[C@H]1C[C@H](OC(=O)c1cccs1)c1ccccc1 | 4.44 | 6.07 | 5.52 | 5.01 | 5.20 | – | – | – |
| CCCCS(=O)(=O)OC(C[C@@H]1CCCC(CC(=O)c2ccccc2)N1C)c1ccccc1 (single isomer, unassigned) | 4.39 | 7.96 | 4.93 | 5.29 | – | 5.70 | – | – |
| CN1[C@@H](CC(=O)c2ccccc2)CCC[C@H]1C[C@H](OS(=O)(=O)c1cccs1)c1ccccc1 | 4.27 | 7.89 | 4.70 | 4.74 | – | 5.37 | – | – |
| Cc1ccc(S(=O)(=O)OC(C[C@@H]2CCCC(CC(=O)c3ccccc3)N2C)c2ccccc2)cc1 (single isomer, unassigned) | 4.74 | 8.30 | 4.54 | 4.79 | – | 4.97 | 8.70 | – |
| CN1C(CC(=O)c2ccccc2)CCC[C@H]1CC(OC(=O)c1ccccc1)c1ccccc1 (single isomer, unassigned) | < 4.00 | 5.54 | 5.64 | 5.68 | 5.82 | – | 6.07 | – |
| CCC(=O)OC(C[C@@H]1CCCC(CC(=O)c2ccccc2)N1C)c1ccccc1 (single isomer, unassigned) | 5.05 | 6.82 | 5.16 | 5.31 | 5.32 | – | – | – |
| CCCC(=O)OC(C[C@@H]1CCCC(CC(=O)c2ccccc2)N1C)c1ccccc1 (single isomer, unassigned) | < 4.00 | 6.30 | 5.32 | 4.91 | 5.47 | – | – | – |
| CN1C(CC(=O)c2ccccc2)CCC[C@H]1CC(OS(=O)(=O)c1ccc([N+](=O)[O-])cc1)c1ccccc1 (single isomer, unassigned) | 4.27 | 7.89 | 4.70 | 4.74 | – | 5.37 | – | – |
| CC(=O)OC(C[C@@H]1CCCC(CC(=O)c2ccccc2)N1C)c1ccccc1 (single isomer, unassigned) | < 4.00 | 7.15 | 5.33 | 4.50 | 5.09 | – | – | – |
| CN1[C@@H](CCc2cccc3ccccc23)CCC[C@H]1CCc1cccc2ccccc12 | – | – | – | – | – | – | – | 6.20 |
| Cc1ccc(C(=O)O[C@@H](C[C@@H]2CCC[C@H](CC(=O)c3ccccc3)N2C)c2ccccc2)cc1 | < 4.00 | 5.79 | 5.69 | 5.82 | 5.75 | – | – | – |
| CN1C(CC(=O)c2ccccc2)CCC[C@H]1CC(OS(=O)(=O)c1ccccc1)c1ccccc1 (single isomer, unassigned) | 4.46 | 8.10 | 4.97 | 4.43 | – | 5.46 | 5.80 | – |
| CN1[C@@H](CC(=O)c2ccccc2)CCC[C@H]1C[C@H](OS(=O)(=O)c1ccc2ccccc2c1)c1ccccc1 | 4.73 | 8.00 | 4.87 | 5.30 | – | 5.61 | – | – |
| CN1[C@@H](CC(=O)c2ccccc2)CCC[C@H]1C[C@H](OS(=O)(=O)c1cccc2ccccc12)c1ccccc1 | < 4.00 | 7.77 | 5.38 | 4.46 | – | 5.39 | – | – |
| CN1C(CC(=O)c2ccccc2)CCC[C@H]1CC(OS(=O)(=O)c1ccc(Cl)cc1)c1ccccc1 (single isomer, unassigned) | < 4.00 | 7.80 | 4.97 | 5.36 | – | 5.49 | – | – |
| COc1ccc(C(=O)O[C@@H](C[C@@H]2CCC[C@H](CC(=O)c3ccccc3)N2C)c2ccccc2)cc1 | 4.74 | 4.71 | 5.42 | 5.69 | 5.53 | – | – | – |
| CC(C)S(=O)(=O)OC(C[C@@H]1CCCC(CC(=O)c2ccccc2)N1C)c1ccccc1 (single isomer, unassigned) | 4.32 | 7.82 | 5.34 | 4.79 | – | 5.68 | – | – |
| CN1C(CC(=O)c2ccccc2)CCC[C@H]1CC(OS(=O)(=O)Cc1ccccc1)c1ccccc1 (single isomer, unassigned) | 4.33 | 7.89 | 4.83 | 5.34 | – | 5.40 | – | – |
| CN1C(CC(=O)c2ccccc2)CCC[C@H]1CC(OS(=O)(=O)c1ccc(F)cc1)c1ccccc1 (single isomer, unassigned) | 4.62 | 7.92 | 4.75 | 5.33 | – | 5.52 | – | – |
